For data set [1], the species on record is Rattus norvegicus. The experiment in a line: Selectivity ratio of EC50 for rat S1P3 receptor to EC50 for rat S1P1 receptor. In a few lines:
(§1)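 Membranes from CHO cells expressing rat or human S1P1 or S1P3, homogenized in 5 mM Tris–HCl pH 7.4, 0.25 M sucrose, 1 mM EDTA, 1 mM EGTA and spun at 100,000 × g for 60 min at 4 °C. Serial compound dilutions added to 1–10 µg protein/well, and [35S]GTPγS binding measured. EC50 is the midpoint between vehicle binding ratio and maximal response. Selectivity is the S1P3/S1P1 EC50 ratio.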

For another data set, the species on record is Homo sapiens. Description: Selectivity ratio of EC50 for human S1P3 receptor to EC50 for human S1P1 receptor. The procedure, abridged:
as §1

Data set [2] is described as follows: Agonist activity at rat S1P3 receptor expressed in CHO-K1 cells assessed as induction of GTPgammaS binding. It is filed as cell-based. The procedure, abridged:
as §1
On the technique in general: GTPγS is a poorly hydrolysed GTP analogue; its binding reports G protein activation.

Data set [3] is described as follows: Terminal half life in Lewis rat at 0.1 mg/kg, po. Also on record: dose 0.1 mg/kg, route oral. Type of data set: ADME, organism-based. The settings on record: in vivo, read-out: beta t1/2 (converted). The procedure, abridged:
(§2)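 Male Lewis rats given a single oral dose (0.1 or 1 mg/kg) suspended in 1% methyl cellulose; plasma taken from the blood samples of the lymphocyte-count study, 5 rats per time point up to 72 h. Drug quantified by LC–MS/MS after solid-phase extraction on a C18 column. Noncompartmental parameters calculated from mean concentrations.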

Data set [4] can be described thus: AUC (0 to 72 hrs) in Lewis rat at 1 mg/kg, po. Type of data set: ADME, organism-based. Also on record: time < 72 hr, dose 1 mg/kg, route oral. The settings on record: plasma. The procedure, abridged:
as §2

Data set [5] is described as follows: Cmax in Lewis rat at 0.1 mg/kg, po. It is filed as ADME, organism-based. Also on record: dose 0.1 mg/kg, route oral. Conditions: in vivo. In a few lines:
as §2

Data set [6] is described as follows: Terminal half life in Lewis rat at 1 mg/kg, po. The settings on record: in vivo, read-out: beta t1/2 (converted). Type of data set: ADME, organism-based. Details: dose 1 mg/kg, route oral. The procedure, abridged: as §2
Data set [7] is described as follows: Cmax in Lewis rat at 1 mg/kg, po. Type of data set: ADME, organism-based. Also on record: dose 1 mg/kg, route oral. Conditions: in vivo. In a few lines:
as §2

A short description of data set [8]: Cmax in C57BL/6J mouse at 1 mg/kg, po. The settings on record: in vivo. It is filed as ADME, organism-based. Details: dose 1 mg/kg, route oral. In a few lines:
(§3)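 Male C57BL/6J mice given 1 mg/kg orally at 5 ml/kg as a solution in dimethyl acetamide/25% Purebright/water (1/8/1). Plasma assayed by LC–MS/MS after solid-phase extraction, 5 animals per time point. Noncompartmental analysis performed on mean concentrations.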

Data set [9] can be described thus: Tmax in Lewis rat at 1 mg/kg, po. It is filed as ADME, organism-based. Also on record: dose 1 mg/kg, route oral. Conditions: in vivo. In a few lines: as §2
In data set [10] the target is T1, Sphingosine 1-phosphate receptor 4 (Homo sapiens, UniProt O95977).
T1 sequence (O95977 whole entry): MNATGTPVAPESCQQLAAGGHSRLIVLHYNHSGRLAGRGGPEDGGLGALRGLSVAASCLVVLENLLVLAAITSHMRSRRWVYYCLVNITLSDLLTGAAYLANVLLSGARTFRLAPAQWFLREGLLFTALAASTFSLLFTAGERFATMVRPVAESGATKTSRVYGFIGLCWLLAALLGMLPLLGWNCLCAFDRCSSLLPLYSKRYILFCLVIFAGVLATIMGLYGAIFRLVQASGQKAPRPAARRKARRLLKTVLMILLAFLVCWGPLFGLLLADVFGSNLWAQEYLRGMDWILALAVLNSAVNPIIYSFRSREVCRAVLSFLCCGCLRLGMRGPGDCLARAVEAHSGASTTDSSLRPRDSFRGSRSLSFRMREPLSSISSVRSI
Description: Agonist activity at human S1P4 receptor. Type of data set: functional.

Data set [11] concerns Rattus norvegicus. The experiment in a line: Immunomodulatory activity in Lewis rat assessed as decrease in peripheral blood lymphocyte numbers at 0.1 mg/kg, po after 8 hrs relative to control. Type of data set: functional. Details: scale not given: the % may be the effect or the level left. The procedure, abridged: (§4)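 Male Lewis rats, 5 weeks old, 5 per group. Single oral dose (0.1 or 1 mg/kg) suspended in 1% w/v methyl cellulose #400 at 5 ml/kg; vehicle controls. Postcaval vein blood taken under ether anesthesia at 0.5–48 h into EDTA tubes. Absolute lymphocytes counted on a full blood count analyzer, expressed relative to vehicle control, mean ± SE.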

Data set [12] deals with Rattus norvegicus. Description: Immunomodulatory activity in Lewis rat assessed as decrease in peripheral blood lymphocyte numbers at 0.1 to 1 mg/kg, po after 24 to 48 hrs. Type of data set: functional, organism-based. In a few lines:
as §4

For data set [13], the target named is Sphingosine 1-phosphate receptor 5 (Homo sapiens, UniProt Q9H228). The experiment in a line: Agonist activity at human S1P5 receptor. Type of data set: functional.
Chain of Sphingosine 1-phosphate receptor 5 (Q9H228 whole entry): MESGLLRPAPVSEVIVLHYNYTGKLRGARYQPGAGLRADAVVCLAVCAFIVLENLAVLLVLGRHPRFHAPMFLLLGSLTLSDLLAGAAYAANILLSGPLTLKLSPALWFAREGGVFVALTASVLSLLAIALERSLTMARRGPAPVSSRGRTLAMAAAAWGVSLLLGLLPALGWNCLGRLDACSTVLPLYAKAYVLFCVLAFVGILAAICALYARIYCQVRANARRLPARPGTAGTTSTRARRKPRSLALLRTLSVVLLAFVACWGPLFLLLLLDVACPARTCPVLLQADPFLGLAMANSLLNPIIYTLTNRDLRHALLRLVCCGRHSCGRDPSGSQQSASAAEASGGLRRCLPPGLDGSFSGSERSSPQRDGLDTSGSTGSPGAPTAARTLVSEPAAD
Data set [14] is described as follows: Terminal half life in C57BL/6J mouse at 1 mg/kg, po. Type of data set: ADME, organism-based. Also on record: dose 1 mg/kg, route oral. The settings on record: in vivo, read-out: beta t1/2 (converted). In a few lines:
as §3

The target in data set [15] is Sphingosine 1-phosphate receptor 3 (Homo sapiens, UniProt Q99500). Description: Agonist activity at human S1P3 receptor expressed in CHO-K1 cells assessed as induction of GTPgammaS binding. It is filed as functional, cell-based. The procedure, abridged: as §1
Chain of Sphingosine 1-phosphate receptor 3 (Q99500 whole entry): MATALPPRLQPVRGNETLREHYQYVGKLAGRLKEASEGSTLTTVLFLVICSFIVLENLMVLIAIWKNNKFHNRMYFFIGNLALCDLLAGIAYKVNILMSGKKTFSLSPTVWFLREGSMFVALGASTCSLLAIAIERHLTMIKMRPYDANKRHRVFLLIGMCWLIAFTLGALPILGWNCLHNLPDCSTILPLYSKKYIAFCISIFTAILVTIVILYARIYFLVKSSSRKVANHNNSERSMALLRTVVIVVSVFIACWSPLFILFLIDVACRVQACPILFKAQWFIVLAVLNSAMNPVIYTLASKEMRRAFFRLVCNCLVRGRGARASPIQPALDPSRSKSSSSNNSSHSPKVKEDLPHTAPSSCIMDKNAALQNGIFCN
Data set [16] concerns Rattus norvegicus. Description: Antiarthritic activity in po dosed Lewis rat assessed as reduction of adjuvant-induced right hind foot volume administered as qd for 18 days. The settings on record: 432 h, read-out: ID50 (the source's name). Type of data set: functional. The procedure, abridged:
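Lewis rats injected intradermally with adjuvant (0.05 ml) in the right hind footpad. Oral dosing at 0.1, 0.3, 1 or 3 mg/kg in 1% methyl cellulose, 5 ml/kg, once daily from Day 0 for 18 days; uninjected normal group. Right foot volume measured by plethysmometer on Days 0–18. % inhibition computed against control and normal, and ID50 taken by least-squares regression of % inhibition against log dose at Day 18.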

Data set [17] in a line: Metabolic stability in liver microsomes assessed as 4-PBA level. It is filed as ADME, Microsome. For orientation: Microsomes from liver hold many membrane-bound enzymes, among them those of drug oxidation.
Data set [18] in a line: Metabolic stability in liver microsomes assessed as degradation of 1,2,4-oxadiazole ring. Type of data set: ADME, Microsome.
A short description of data set [19]: Tmax in C57BL/6J mouse at 1 mg/kg, po. It is filed as ADME, organism-based. Also on record: dose 1 mg/kg, route oral. Conditions: in vivo. The procedure, abridged:
as §3

The target in data set [20] is Sphingosine 1-phosphate receptor 1 (Rattus norvegicus, UniProt P48303). The experiment in a line: Agonist activity at rat S1P1 receptor expressed in CHO-K1 cells assessed as induction of GTPgammaS binding. Type of data set: functional, cell-based. The procedure, abridged: as §1
Chain of Sphingosine 1-phosphate receptor 1 (P48303 whole entry): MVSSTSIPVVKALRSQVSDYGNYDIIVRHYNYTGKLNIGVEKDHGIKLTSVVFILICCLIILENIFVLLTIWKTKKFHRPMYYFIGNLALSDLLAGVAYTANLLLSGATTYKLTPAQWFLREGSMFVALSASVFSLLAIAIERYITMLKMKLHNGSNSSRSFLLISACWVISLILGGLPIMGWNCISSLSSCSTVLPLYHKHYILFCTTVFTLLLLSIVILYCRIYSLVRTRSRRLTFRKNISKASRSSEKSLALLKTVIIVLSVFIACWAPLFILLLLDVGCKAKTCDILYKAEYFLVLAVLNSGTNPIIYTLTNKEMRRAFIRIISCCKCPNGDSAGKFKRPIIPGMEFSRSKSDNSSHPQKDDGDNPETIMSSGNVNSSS
Data set [21] deals with Rattus norvegicus. Description: Drug metabolism in po dosed rat plasma assessed as 4-PBA level. It is filed as ADME, organism-based. Conditions: in vivo.
Data set [22] concerns Mus musculus. The experiment in a line: Antimultiple sclerosis activity in C57BL/6J mouse assessed as reduction of experimental autoimmune encephalomyelitis score at 0.3 mg/kg, po qd for 23 days. It is filed as functional, organism-based. Also on record: dose 0.3 mg/kg.
The test system of a further data set is Rhesus monkey. Description: Drug metabolism in po dosed monkey plasma assessed as 4-PBA level. It is filed as ADME, organism-based, Macaca mulatta. The settings on record: in vivo.
Data set [23] is described as follows: AUC (0 to 72 hrs) in C57BL/6J mouse at 1 mg/kg, po. It is filed as ADME, organism-based. Also on record: time < 72 hr, dose 1 mg/kg, route oral. The settings on record: plasma. In a few lines: as §3
The nature of data set [24]: AUC (0 to 72 hrs) in Lewis rat at 0.1 mg/kg, po. Type of data set: ADME, organism-based. Details: time < 72 hr, dose 0.1 mg/kg, route oral. Conditions: plasma. The procedure, abridged:
as §2

In data set [25] the test system is Mus musculus. The experiment in a line: Antimultiple sclerosis activity in C57BL/6J mouse assessed as reduction of experimental autoimmune encephalomyelitis score at 1 mg/kg, po qd for 23 days. Type of data set: functional, organism-based. Details: dose 1 mg/kg.
Data set [26] has as its system Rattus norvegicus. Description: Immunomodulatory activity in Lewis rat assessed as decrease in peripheral blood lymphocyte numbers at 1 mg/kg, po after 8 hrs relative to control. Type of data set: functional. Also on record: scale not given: the % may be the effect or the level left. The procedure, abridged:
as §4

Data set [27] in a line: Tmax in Lewis rat at 0.1 mg/kg, po. It is filed as ADME, organism-based. Details: dose 0.1 mg/kg, route oral. The settings on record: in vivo. The procedure, abridged: as §2

Active and inactive are the calls of the source. The calls are words filed in the database; no cut-off is given here. Bounds are passed on as bounds.

The EC50 is the concentration giving half of the maximal effect. For `Cc1ccc(CCCC(=O)c2ccc(CC[C@@](C)(N)COP(=O)(O)O)n2C)cc1`, the Ratio EC50 in the data set listed under Rattus norvegicus [1] is 100; in the data set listed under Homo sapiens it was 320. The EC50 in data set [2] was 200 nM.

Usually AUC(0-t) stands for exposure summed from dosing to a finite time, without extrapolation to infinity. By Cmax is commonly meant the peak of the concentration-time curve. Broadly, the Tmax is the time from dosing to the highest level. For `CCc1cc(CN2CC(C(=O)O)C2)sc1-c1noc(-c2ccc(Oc3ccccc3)cc2)n1`, the half-life in data set [3] was 12.4 h; in data set [6] it was 8.73 h; in data set [14], 13.9 h. For the same molecule, the figures for the AUC(0-t) at 72 h in data set [4], in data set [23] and in [24] were 2670 ng·h/mL, 1540 ng·h/mL and 268 ng·h/mL, respectively. Moreover, the Cmax was found to be 17.4 ng/mL in [5], 186 ng/mL in [7] and 135 ng/mL in data set [8]. The Tmax is 4 h in data set [9], 2 h in data set [19] and 4 h in data set [27]. Besides, the EC50 is 58 nM in data set [10]; 17 nM in [13]; 7400 nM in data set [2]; over 20000 nM in data set [15]; 1.5 nM in [20]. Moreover, the Activity in the data set with Rattus norvegicus [11] worked out at 27%; with Rattus norvegicus [26], 11%. Further, the outcome in the data set with Rattus norvegicus [12] was inactive. Further, the Ratio EC50 in the data set listed under Homo sapiens was over 5000. For the same molecule, the ED50 in the data set on Rattus norvegicus [16] is 0.44 mg/kg. For the same molecule, the Stability entry in data set [17] and in data set [18] was “Stable” in each case. The Drug metabolism result with Rattus norvegicus [21] and in the data set with Rhesus monkey was “Active” in each case. Besides, the result in the data set with Mus musculus [22] and with Mus musculus [25] was Active.

Turning to `CCCCCCCCc1ccc(CC[C@](N)(CO)COP(=O)(O)O)cc1` [FTY720-P], in [2], the concentration giving a half-maximal response (EC50) was 1.3 nM.

For the origin of these results see ChEMBL document CHEMBL1955716, “Synthesis and evaluation of CS-2100, a potent, orally active and S1P(3)- sparing S1P(1) agonist” (Eur J Med Chem, 2012).
